Experimental findings from ChEMBL document CHEMBL1687745 (Antimicrob Agents Chemother, 2009) are described below.

Converted amounts (≈) assume the structure as drawn. The source made the active and inactive calls. No cut-off for these calls is given here.

Data set [1] deals with Bacillus subtilis. The data set can be described thus: Antimicrobial activity against Bacillus subtilis clinical isolate by broth microdilution method. The class given is functional. On the technique in general: Broth dilution looks for growth in wells or tubes with falling amounts of substance.
For data set [2], the system named is HeLa. The data set can be described thus: Effect on cell membrane integrity in human HeLa cells assessed as lactate dehydrogenase release at 32 times MIC against Staphylococcus aureus by CytoTox ONE homogenous membrane integrity assay. It counts as cell-based. An outline of the steps:
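Confluent HeLa cells in DMEM treated for 1 h with a range of compound concentrations, 1% DMSO final. […] LDH activity in the supernatant measured by a membrane-integrity kit.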

Data set [3] has as its system Burkholderia cepacia. Put plainly: Antimicrobial activity against Burkholderia cepacia clinical isolate by broth microdilution method. The class given is functional. An outline of the steps:
(§1)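 Broth microdilution. Log-phase cultures (5 × 10^5 CFU/ml) seeded in 96-well plates with compound from 0 to 20 µM or 1% DMSO control. Incubated at 37°C for 16 to 20 h. Growth read as absorbance at 600 nm.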

The subject of data set [4] is Bacillus anthracis. The data set can be described thus: Protection against Bacillus anthracis Sterne spores induced cell death in mouse J774A1 cells assessed as live viable cells at 10 uM by Sytox green dye staining assay relative to untreated control. It counts as functional, J774.A1.
In data set [5] the test system is Bacillus anthracis. The data set can be described thus: Antimicrobial activity against Bacillus anthracis Ames by broth microdilution method in presence of 10% fetal calf serum. It counts as functional.
For data set [6], the system named is Mycolicibacterium smegmatis. The data set can be described thus: Antimicrobial activity against Mycobacterium smegmatis 35798 by broth microdilution method. The class given is functional. An outline of the steps:
as §1

Data set [7] relates to Staphylococcus aureus. The data set can be described thus: Antimicrobial activity against Staphylococcus aureus ATCC 25923 by broth microdilution method. It counts as functional. An outline of the steps: as §1
The subject of data set [8] is Bacillus subtilis. Put plainly: Inhibition of DNA synthesis in Bacillus subtilis BD54 at 5 X MIC by [3H]thymidine incorporation assay. The class given is functional, organism-based. An outline of the steps: (§2)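 Precursors were [methyl-3H]thymidine (DNA), [5-3H]uridine (RNA), L-[4,5-3H]leucine (protein) and N-acetyl-D-[1-3H]glucosamine (cell wall). Samples taken over time, precipitated with equal volume of ice-cold 20% TCA, filtered on glass fibre, and counted. cpm plotted against time.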

The test system of data set [9] is Enterococcus faecalis. The data set can be described thus: Antimicrobial activity against vancomycin-resistant Enterococcus faecalis ATCC 51575 by broth microdilution method. The class given is functional.
Data set [10] concerns Bacillus anthracis. The data set can be described thus: microbe, parasite or virus in culture. Particulars: Ames.
The subject of data set [11] is Pseudomonas aeruginosa. The data set can be described thus: Antimicrobial activity against Pseudomonas aeruginosa PAO1 by broth microdilution method. The class given is functional. A digest of the protocol: as §1
The subject of data set [12] is Burkholderia pseudomallei. Put plainly: Antimicrobial activity against Burkholderia pseudomallei DD503 by broth microdilution method. The class given is functional.
For data set [13], the system named is Enterococcus faecalis. Put plainly: Antimicrobial activity against Enterococcus faecalis 29212 clinical isolate by broth microdilution method. It counts as functional.
Data set [14] has as its system Bacillus licheniformis. Put plainly: Antimicrobial activity against Bacillus licheniformis clinical isolate by broth microdilution method. It counts as functional.
For data set [15], the system named is Bacillus anthracis. Put plainly: microbe, parasite or virus in culture. Particulars: Ames. This is another data set of the same source.
The subject of data set [16] is Staphylococcus aureus. Put plainly: Antimicrobial activity against methicillin-resistant Staphylococcus aureus clinical isolate by broth microdilution method. The class given is functional.
Data set [17] concerns Enterococcus faecalis. The data set can be described thus: Antimicrobial activity against Enterococcus faecalis clinical isolate by broth microdilution method. It counts as functional. An outline of the steps: as §1
Data set [18] deals with Escherichia coli. The data set can be described thus: Antimicrobial activity against Escherichia coli J53 clinical isolate by broth microdilution method. The class given is functional.
Data set [19] deals with Bacillus anthracis. The data set can be described thus: Antimicrobial activity against Bacillus anthracis Sterne vegetative cells by broth microdilution method. It counts as functional.
A short description of data set [20]: Cytotoxicity against human HeLa cells after 3 days by MTS assay in presence of 10% fetal calf serum. It counts as cell-based.
Data set [21] deals with Enterococcus faecium. Put plainly: Antimicrobial activity against vancomycin-resistant Enterococcus faecium B42762 by broth microdilution method. The class given is functional.
The subject of data set [22] is Yersinia pestis. The data set can be described thus: Antimicrobial activity against Yersinia pestis by broth microdilution method. It counts as functional.
In data set [23] the test system is Mycolicibacterium smegmatis. Put plainly: Antimicrobial activity against Mycobacterium smegmatis 700009 by broth microdilution method. The class given is functional. An outline of the steps: as §1
The subject of data set [24] is Staphylococcus aureus. The data set can be described thus: Antimicrobial activity against methicillin-resistant Staphylococcus aureus 1094 by broth microdilution method. It counts as functional.
The test system of data set [25] is Bacillus anthracis. Put plainly: Antimicrobial activity against Bacillus anthracis Sterne spores by broth microdilution method. It counts as functional.
The test system of data set [26] is Bacillus subtilis. The data set can be described thus: Inhibition of cell wall synthesis in Bacillus subtilis BD54 at 5 X MIC by N-acetyl-D-[1-3H] glucosamine incorporation assay. It counts as functional. A digest of the protocol: as §2
Data set [27] has as its system Brevibacillus brevis. Put plainly: Antimicrobial activity against Bacillus brevis clinical isolate by broth microdilution method. It counts as functional. An outline of the steps: as §1
Data set [28] relates to Priestia megaterium. The data set can be described thus: Antimicrobial activity against Bacillus megaterium clinical isolate by broth microdilution method. The class given is functional.
The test system of data set [29] is Mycolicibacterium smegmatis. Put plainly: Antimicrobial activity against Mycobacterium smegmatis 19420 by broth microdilution method. It counts as functional. An outline of the steps: as §1
The subject of data set [30] is Klebsiella pneumoniae. Put plainly: Antimicrobial activity against Klebsiella pneumoniae 5657 by broth microdilution method. It counts as functional. A digest of the protocol: as §1
Data set [31] has as its system Bacillus pumilus. Put plainly: Antimicrobial activity against Bacillus pumilus clinical isolate by broth microdilution method. The class given is functional. An outline of the steps:
as §1

Data set [32] relates to Bacillus anthracis. Put plainly: Antimicrobial activity against Bacillus anthracis Vollum clinical isolate by broth microdilution method. The class given is functional.
Data set [33] concerns Burkholderia thailandensis. Put plainly: Antimicrobial activity against Burkholderia thailandensis by broth microdilution method. It counts as functional.
Data set [34] concerns Staphylococcus aureus. The data set can be described thus: Antimicrobial activity against Staphylococcus aureus by broth microdilution method. The class given is functional. A digest of the protocol:
as §1

The test system of data set [35] is Bacillus anthracis. The data set can be described thus: Inhibition of spore germination in Bacillus anthracis Sterne spores at MIC after 4 hrs. The class given is functional, organism-based.
Data set [36] concerns Bacillus subtilis. The data set can be described thus: Inhibition of RNA synthesis in Bacillus subtilis BD54 at 5 X MIC by [5-3H]uridine incorporation assay. It counts as functional. An outline of the steps:
as §2

Data set [37] has as its system Burkholderia mallei. Put plainly: Antimicrobial activity against Burkholderia mallei ATCC 23344 by broth microdilution method. It counts as functional.
For data set [38], the system named is Bacillus anthracis. The data set can be described thus: Protection against Bacillus anthracis Sterne spores induced cell death in mouse J774A1 cells assessed as dead cells at 10 uM by Sytox green dye staining assay relative to untreated control. The class given is functional, J774.A1.
For data set [39], the system named is Staphylococcus aureus. The data set can be described thus: Antibacterial activity against Staphylococcus aureus Smith infected in Swiss Webster mouse assessed as assessed as protection against microbe-induced mortality at 10 mg/kg, iv administered as single dose 15 mins post bacterial challenge measured 48 hrs post infection. It counts as functional. An outline of the steps:
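Swiss Webster mice (n = 10/group) were challenged i.p. with 8.3 × 10^8 CFU. After 15 min they received a single i.v. dose in 10% dimethyl acetamide–5% dextrose in water (pH 4.0), alongside vehicle and daptomycin (10 mg/kg) controls. Survival was followed for 48 h.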

The test system of data set [40] is Bacillus subtilis. Put plainly: Inhibition of protein synthesis in Bacillus subtilis BD54 at 5 X MIC by L-[4,5-3H]leucine incorporation assay. It counts as functional, organism-based. A digest of the protocol:
as §2

By CC50 is commonly meant the concentration at which the toxic effect on the cells reaches its halfway point. On to `c1cc2cc(-c3ccc4cc(C5=NCCN5)[nH]c4c3)[nH]c2cc1C1=NCCN1`, for which the MIC in [1] was 0.6 µg/mL (≈ 1.63 µM); in data set [3] it was 4.4 µg/mL (≈ 11.9 µM); in data set [5], 0.3 µg/mL; in [6], under 0.1 µg/mL; in data set [7] it was 0.3 µg/mL (≈ 0.814 µM); in [9] it was 0.5 µg/mL (≈ 1.36 µM). The MIC stood at 0.3 µg/mL (≈ 0.814 µM) in [10]; 25 µg/mL (≈ 67.9 µM) in data set [11]; 1.8 µg/mL (≈ 4.89 µM) in data set [12]; 0.3 µg/mL (≈ 0.814 µM) in data set [13]; 2.2 µg/mL (≈ 5.97 µM) in data set [14]; 1.1 µg/mL (≈ 2.99 µM) in data set [15]. The MIC in data set [16] is 2.2 µg/mL (≈ 5.97 µM); in data set [17], 2.2 µg/mL (≈ 5.97 µM); in data set [18] it was 1.1 µg/mL (≈ 2.99 µM); in [19], 1.1 µg/mL (≈ 2.99 µM); in data set [21], 0.2 µg/mL (≈ 0.543 µM); in data set [22] it was 7.4 µg/mL (≈ 20.1 µM). In addition, the MIC in data set [23] was 0.3 µg/mL (≈ 0.814 µM); in data set [24] it was 0.3 µg/mL (≈ 0.814 µM); in [25] it was 0.6 µg/mL (≈ 1.63 µM); in [27], 0.3 µg/mL (≈ 0.814 µM); in data set [28], 0.6 µg/mL (≈ 1.63 µM); in data set [29], 0.2 µg/mL (≈ 0.543 µM). Also, the MIC in [30] is 0.4 µg/mL (≈ 1.09 µM); in data set [31] it was 0.1 µg/mL (≈ 0.271 µM); in data set [32], 0.6 µg/mL (≈ 1.63 µM); in data set [33], 18 µg/mL (≈ 48.9 µM); in [34], 1.1 µg/mL (≈ 2.99 µM); in data set [37], 1.8 µg/mL (≈ 4.89 µM). Besides, the Activity entry in [2] is “Non-toxic”; in data set [4], 89%; in data set [38], 11%. In [8], the inhibition entry is “Active”. The MBC in [10] was 0.5 µg/mL (≈ 1.36 µM); in data set [15] it was 2.2 µg/mL (≈ 5.97 µM); in [32], 1.1 µg/mL (≈ 2.99 µM). Also, the CC50 at 72 h in [20] was 33 µg/mL. The “inhibition (INH)” value in [26] and in data set [36] was 40% throughout. The inhibition entry in data set [35] was “inactive”.

For the compound `CCCCCCCCCC(=O)N[C@@H](Cc1c[nH]c2ccccc12)C(=O)N[C@H](CC(N)=O)C(=O)N[C@@H](CC(=O)O)C(=O)N[C@@H]1C(=O)NCC(=O)N[C@@H](CCCN)C(=O)N[C@@H](CC(=O)O)C(=O)N[C@H](C)C(=O)N[C@@H](CC(=O)O)C(=O)NCC(=O)N[C@H](CO)C(=O)N[C@@H]([C@H](C)CC(=O)O)C(=O)N[C@@H](CC(=O)c2ccccc2N)C(=O)O[C@@H]1C`, the survival at 10 mg/kg in data set [39] was found to be 80%.

In the case of `O=C(N[C@H](CO)[C@H](O)c1ccc([N+](=O)[O-])cc1)C(Cl)Cl`, the inhibition entry in data set [8], in data set [26], in [40] and in data set [36] was “Active” each time.
